Laboratory results taken from publication PMC6683736 (The Journal of Cell Biology, 2019).

Columns and labels:
[1] = test system: MDCK cells; assay: Actomyosin organization by IF; assay type: cell-based, canine
[2] = test system: Scribble PDZ1 domain; assay: X-ray crystal structure of Scribble PDZ1/SGEF-PDZpeptide complex; assay type: binding, human; settings: 1.1 Å, PDB ID 6MYE
[3] = test system: Dlg1; assay: Coimmunoprecipitation of SGEF constructs with GFP-Dlg1, HEK293FT lysates; assay type: binding, Mouse; settings: GFP-trap nanobodies, WB
How it was run: (§1)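 HEK293FT cells were co-transfected by calcium phosphate; medium was changed at 24 h and cells harvested at 48 h. Lysis was in Tris-HCl pH 7.4, MgCl2, 150 mM NaCl, 1% Triton X-100 and protease inhibitors. Equal protein was incubated with GFP-Trap beads for 1 h at 4°C, washed four times, then immunoblotted with anti-GFP and anti-myc (or anti-His).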

[4] = test system: Scribble; assay: Coimmunoprecipitation of SGEF constructs with GFP-Scribble, HEK293FT lysates; assay type: binding, Human; settings: GFP-trap nanobodies, WB
[5] = test system: Xenopus embryos; assay: Junctional localization in gastrula-stage embryos; assay type: in vivo, Xenopus laevis; settings: live confocal, mNeon-tagged
How it was run: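 Embryos were microinjected in the animal hemisphere with mRNAs, either at the two-cell stage (each cell twice) or at the four-cell stage (once). They were raised to gastrula stage (10.5–12) and live-imaged by confocal. mNeon-tagged protein was coexpressed with BFP-ZO-1 (tight junction marker) and PLEKHA7-mCherry (adherens junction marker), and the junctional-to-cytosolic intensity ratio was quantified.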

[6] = test system: MDCK cells; assay: Height of MDCK monolayer, confocal XZ; assay type: cell-based, canine; settings: average, n = 50 cells; Fig. 9 I
How it was run: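 Confocal XZ sections of confluent control, SGEF-knockdown and rescue MDCK monolayers were acquired on a Leica SP8. Cells were stained for E-cadherin, β-catenin and nuclei, or for F-actin and Hoechst, and monolayer height was measured.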

[7] = test system: MDCK cells; assay: Zigzag index of tight junctions; assay type: cell-based, canine; settings: compared with SGEF KD; Fig. 9 J
[8] = test system: SGEF; assay: Coimmunoprecipitation of Dlg1 constructs with SGEF, HEK293FT lysates; assay type: binding, Human; settings: WB
How it was run: as §1

[9] = test system: Scribble/SGEF/Dlg1 ternary complex; assay: Coprecipitation of Scribble with GFP-Dlg1; assay type: binding; settings: HA-Scribble and GFP-Dlg1 coexpressed, IP anti-GFP, HEK293

Cc1ccc2c(c1)C(=O)C1(O)CCN(c3ccccc3)C1=N2 (centres unmarked) [blebbistatin, reference compound]
relative strength of effect on actomyosin array and stress fibers ([1]; 16 h, blebbistatin vs Y-27632): stronger effect than Y-27632

ac-KPNGLLITDFPVEDCONH2 [SGEF-PDZpeptide]
accessible surface area covered by peptide [2]: ~500 Å^2 | binding register in the PDZ pockets [2]: novel interactions through pockets near the α1 helix in Scribble PDZ1 (S+1 pocket), which accommodate the P+1 Pro in SGEF | residues of peptide interacting with Scribble PDZ domain [2]: 11 residues

B1: SGEF 228–871: SGEF deletion mutant, binds to Dlg1 but not to Scribble (protein)
chain: LENPSVVLSTNSPAALKVGKQQIIPKSLASEIKISKSNNQNVEPHKRLLKVRSMVEGLGGPLGHAGEESEVDNDVDSPGSLRRGLRSTSYRRAVVSGFDFDSPTSSKKKNRMSQPVLKVVMEDKEKFSSLGRIKKKMLKGQGTFDGEENAVLYQNYKEKALDIDSDEESEPKEQKSDEKIVIHHKPLRSTWSQLSAVKRKGLSQTVSQEERKRQEAIFEVISSEHSYLLSLEILIRMFKNSKELSDTMTKTERHHLFSNITDVCEASKKFFIELEARHQNNIFIDDISDIVEKHTASTFDPYVKYCTNEVYQQRTLQKLLATNPSFKEVLSRIESHEDCRNLPMISFLILPMQRVTRLPLLMDTICQKTPKDSPKYEVCKRALKEVSKLVRLCNEGARKMERTEMMYTINSQLEFKIKPFPLVSSSRWLVKRGELTAYVEDTVLFSRRTSKQQVYFFLFNDVLIITKKKSEESYNVNDYSLRDQLLVESCDNEELNSSPGKNSSTMLYSRQSSASHLFTLTVLSNHANEKVEMLLGAETQSERARWITALGHSSGKPPADRTSLTQVEIVRSFTAKQPDELSLQVADVVLIYQRVSDGWYEGERLRDGERGWFPMECAKEITCQATIDKNVERMGRLLGLETNV
modifications: left off: myc (inferred from the legends of Figures 1 and 2), end not stated, kept
interaction with Dlg1 [3]: able to bind efficiently to Dlg1 | interaction with Scribble [4]: unable to bind | localization at apical junctional complex [5]: predominantly cytosolic, with only a small fraction still targeted to junctions

B2: SGEF 1–400: minimum region required to bind Scribble and Dlg1, no catalytic activity (protein)
chain: MDGESEVDFSSNSITPLWRRRSIPQPHQVLGRSKPRPQSYQSPNGLLITDFPVEDGGTLLAAQIPAQVPTASDSRTVHRSPLLLGAQRRAVANGGTASPEYRAASPRLRRPKSPKLPKAVPGGSPKSPANGAVTLPAPPPPPVLRPPRTPNAPAPCTPEEDLTGLTASPVPSPTANGLAANNDSPGSGSQSGRKAKDPERGLFPGPQKSSSEQKLPLQRLPSQENELLENPSVVLSTNSPAALKVGKQQIIPKSLASEIKISKSNNQNVEPHKRLLKVRSMVEGLGGPLGHAGEESEVDNDVDSPGSLRRGLRSTSYRRAVVSGFDFDSPTSSKKKNRMSQPVLKVVMEDKEKFSSLGRIKKKMLKGQGTFDGEENAVLYQNYKEKALDIDSDEESEPKE
modifications: left off: myc (inferred from the legend of Figure 2), end not stated, kept
cell height [6]: 2.57 ± 0.049 µm | interaction with Dlg1 [3]: able to bind to Dlg1 | zigzag index (in words) [7]: increased significantly | rescue of increased contractility ([1]; myosin II staining, SGEF KD background): able to rescue the increase in contractility

B3: SGEF 1–227: SGEF deletion mutant, binds to Scribble but not to Dlg1 (protein)
chain: MDGESEVDFSSNSITPLWRRRSIPQPHQVLGRSKPRPQSYQSPNGLLITDFPVEDGGTLLAAQIPAQVPTASDSRTVHRSPLLLGAQRRAVANGGTASPEYRAASPRLRRPKSPKLPKAVPGGSPKSPANGAVTLPAPPPPPVLRPPRTPNAPAPCTPEEDLTGLTASPVPSPTANGLAANNDSPGSGSQSGRKAKDPERGLFPGPQKSSSEQKLPLQRLPSQENEL
modifications: left off: myc (inferred from the legends of Figures 1 and 2), end not stated, kept
cell height [6]: 2.99 ± 0.065 µm | interaction with Dlg1 [3]: did not interact with Dlg1 | interaction with Scribble [4]: sufficient to interact with Scribble | localization at apical junctional complex [5]: localized efficiently to the AJC

B4: Dlg1 C-terminal construct: C-terminal half of Dlg1 comprising the SH3 and GUK domains (protein)
chain: KRSLYVRALFDYDKTKDSGLPSQGLNFKFGDILHVINASDDEWWQARQVTPDGESDEVGVIPSKRRVEKKERARLKTVKFNSKTRDKGEIPDDMGSKGLKHVTSNASDSESSYRGQEEYVLSYEPVNQQEVNYTRPVIILGPMKDRINDDLISEFPDKFGSCVPHTTRPKRDYEVDGRDYHFVTSREQMEKDIQEHKFIEAGQYNNHLYGTSVQSVREVAEKGKHCILDVSGNAIKRLQIAQLYPISIFIKPKSMENIMEMNKRLTEEQARKTFERAMKLEQEFTEHFTAIVQGDTLEDIYNQVKQIIEEQSGSYIWVPAKEKL
modifications: left off: GFP (inferred from the legend of Figure 2), end not stated, kept
interaction with SGEF [8]: able to bind efficiently to SGEF

B5: GUK domain alone: Dlg1 GUK domain, 699–893 (protein, UniProt Q12959 699-893, looked up, fragment)
chain: YVLSYEPVNQQEVNYTRPVIILGPMKDRINDDLISEFPDKFGSCVPHTTRPKRDYEVDGRDYHFVTSREQMEKDIQEHKFIEAGQYNNHLYGTSVQSVREVAEKGKHCILDVSGNAIKRLQIAQLYPISIFIKPKSMENIMEMNKRLTEEQARKTFERAMKLEQEFTEHFTAIVQGDTLEDIYNQVKQIIEEQSG
modifications: GUK domain
interaction with SGEF [8]: able to interact with SGEF

B6: SGEF 1–414: N-terminal half of SGEF, ends just before DH-PH domain (protein)
chain: MDGESEVDFSSNSITPLWRRRSIPQPHQVLGRSKPRPQSYQSPNGLLITDFPVEDGGTLLAAQIPAQVPTASDSRTVHRSPLLLGAQRRAVANGGTASPEYRAASPRLRRPKSPKLPKAVPGGSPKSPANGAVTLPAPPPPPVLRPPRTPNAPAPCTPEEDLTGLTASPVPSPTANGLAANNDSPGSGSQSGRKAKDPERGLFPGPQKSSSEQKLPLQRLPSQENELLENPSVVLSTNSPAALKVGKQQIIPKSLASEIKISKSNNQNVEPHKRLLKVRSMVEGLGGPLGHAGEESEVDNDVDSPGSLRRGLRSTSYRRAVVSGFDFDSPTSSKKKNRMSQPVLKVVMEDKEKFSSLGRIKKKMLKGQGTFDGEENAVLYQNYKEKALDIDSDEESEPKEQKSDEKIVIHHKPL
modifications: left off: myc (inferred from the legends of Figures 2 and 3), end not stated, kept
formation of Scribble/SGEF/Dlg1 ternary complex [9]: minimum SGEF mutant that can mediate the formation of the Scribble/SGEF/Dlg1 complex | interaction with Dlg1 [3]: interacted efficiently with Dlg1

B7: SH3 domain by itself: Dlg1 SH3 domain, 536–636 (protein, UniProt Q12959 536-636, looked up, fragment)
chain: GQAVTIVAQYRPEEYSRFEAKIHDLREQMMNSSISSGSGSLRTSQKRSLYVRALFDYDKTKDSGLPSQGLNFKFGDILHVINASDDEWWQARQVTPDGESD
modifications: SH3 domain
interaction with SGEF [8]: no detectable binding
